Laboratory results published in ChEMBL document CHEMBL2062428, “Cyclooxygenase-1-selective inhibitors based on the (E)-2'-des-methyl-sulindac sulfide scaffold” (J Med Chem, 2012).
pEC50, pIC50: −log10 of the molar value. The source made the active and inactive calls. The calls are words filed in the database; no cut-off is given here.

Key:
OVCAR-3 [1] = assay: Cytotoxicity against human OVCAR3 cells growth inhibition up to 250 uM after 2 days by WST1 assay; assay type: functional, cell-based
How it was run: (§1)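 Viability of human ovarian carcinoma NIH-OVCAR-3 cells, which express COX-1 but no detectable COX-2, after a 2-day compound treatment. Concentrations up to 250 μM tested. EC50 for growth inhibition derived from concentration–response curves.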

MDA-MB-231 = assay: Cytotoxicity against human MDA-MB-231 cells after 48 hrs by WST1 assay; assay type: functional, cell-based; settings: MDA-MB-231, 48 h
[2] = biological target: T1, Prostaglandin G/H synthase 1 (Ovis aries) (UniProt P05979); assay: Inhibition of ovine COX-1 using [14C] arachidonic acid as substrate at 4 uM preincubated for 17 mins before substrate addition measured after 3 mins by thin-layer chromatographic analysis
T1 sequence (whole entry): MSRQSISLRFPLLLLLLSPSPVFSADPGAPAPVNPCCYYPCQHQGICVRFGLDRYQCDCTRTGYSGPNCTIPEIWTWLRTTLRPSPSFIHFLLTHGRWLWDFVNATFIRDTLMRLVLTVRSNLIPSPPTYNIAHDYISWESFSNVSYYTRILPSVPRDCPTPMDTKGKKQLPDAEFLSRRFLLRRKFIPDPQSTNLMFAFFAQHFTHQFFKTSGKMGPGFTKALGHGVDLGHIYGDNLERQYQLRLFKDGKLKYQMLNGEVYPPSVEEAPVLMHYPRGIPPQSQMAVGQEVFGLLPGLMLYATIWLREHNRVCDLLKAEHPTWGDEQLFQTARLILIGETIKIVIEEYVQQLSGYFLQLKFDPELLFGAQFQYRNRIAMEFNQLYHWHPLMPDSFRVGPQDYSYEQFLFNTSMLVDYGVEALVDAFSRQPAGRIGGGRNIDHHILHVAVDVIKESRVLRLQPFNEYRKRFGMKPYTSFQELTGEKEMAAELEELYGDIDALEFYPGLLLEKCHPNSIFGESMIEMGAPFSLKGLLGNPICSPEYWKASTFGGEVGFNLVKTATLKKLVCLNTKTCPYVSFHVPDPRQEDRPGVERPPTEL
How it was run: (§2)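 Purified ovine COX-1 or murine COX-2 preincubated with a single 4 μM inhibitor concentration for 17 min. […] Reaction quenched; radioactive products extracted and quantified. Mean ± SEM of two experiments.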

[3] = biological target: T2, Prostaglandin G/H synthase 2 (Mus musculus) (UniProt Q05769); assay: Inhibition of mouse COX-2 using [14C] arachidonic acid as substrate at 4 uM preincubated for 17 mins before substrate addition measured after 3 mins by thin-layer chromatographic analysis; how it was run: as §2
T2 sequence (whole entry): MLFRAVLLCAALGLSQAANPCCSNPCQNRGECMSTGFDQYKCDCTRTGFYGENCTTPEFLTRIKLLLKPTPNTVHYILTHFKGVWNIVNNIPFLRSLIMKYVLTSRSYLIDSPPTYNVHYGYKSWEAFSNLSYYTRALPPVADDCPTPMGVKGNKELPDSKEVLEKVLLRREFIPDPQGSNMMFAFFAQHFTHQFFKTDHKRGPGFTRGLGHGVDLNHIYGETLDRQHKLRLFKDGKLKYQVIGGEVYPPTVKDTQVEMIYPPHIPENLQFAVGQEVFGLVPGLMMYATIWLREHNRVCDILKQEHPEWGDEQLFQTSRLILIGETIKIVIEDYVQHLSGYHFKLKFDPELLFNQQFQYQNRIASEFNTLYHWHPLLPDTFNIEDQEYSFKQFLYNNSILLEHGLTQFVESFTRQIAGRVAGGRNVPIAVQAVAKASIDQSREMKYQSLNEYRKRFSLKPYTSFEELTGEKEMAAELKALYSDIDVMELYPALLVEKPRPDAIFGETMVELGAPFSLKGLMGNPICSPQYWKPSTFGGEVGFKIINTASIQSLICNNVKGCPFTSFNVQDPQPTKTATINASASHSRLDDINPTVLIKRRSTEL

[4] = biological target: T3, Prostaglandin G/H synthase 2 (Homo sapiens) (UniProt P35354); assay: Inhibition of COX-2 in human HNSCC 1483 cells using [14C] arachidonic acid as substrate at 5 uM preincubated for 30 mins before substrate addition measured after 30 mins; assay type: cell-based
T3 sequence (whole entry): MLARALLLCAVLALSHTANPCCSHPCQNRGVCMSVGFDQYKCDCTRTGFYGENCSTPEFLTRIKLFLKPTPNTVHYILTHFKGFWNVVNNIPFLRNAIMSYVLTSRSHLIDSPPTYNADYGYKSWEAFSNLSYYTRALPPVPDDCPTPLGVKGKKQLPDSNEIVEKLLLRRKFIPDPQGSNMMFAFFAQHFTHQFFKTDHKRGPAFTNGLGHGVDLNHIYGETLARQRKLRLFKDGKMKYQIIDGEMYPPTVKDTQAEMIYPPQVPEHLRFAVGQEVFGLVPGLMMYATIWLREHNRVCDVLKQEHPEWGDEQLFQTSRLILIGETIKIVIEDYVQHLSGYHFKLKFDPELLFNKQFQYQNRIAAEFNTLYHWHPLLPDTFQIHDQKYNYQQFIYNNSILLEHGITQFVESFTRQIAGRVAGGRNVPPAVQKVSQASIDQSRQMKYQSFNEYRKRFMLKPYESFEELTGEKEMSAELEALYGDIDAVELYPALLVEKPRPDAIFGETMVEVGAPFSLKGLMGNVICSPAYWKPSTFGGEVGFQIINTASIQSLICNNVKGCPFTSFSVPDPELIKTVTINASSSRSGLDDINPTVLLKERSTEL

OVCAR-3 [5] = assay: Cytotoxicity against human OVCAR3 cells after 2 days by WST1 assay; assay type: functional, cell-based; settings: OVCAR-3, 48 h; how it was run: as §1
[6] = biological target: T4, Prostaglandin G/H synthase 1 (Ovis aries, UniProt P05979); assay: Inhibition of ovine COX-1 using [14C] arachidonic acid as substrate preincubated for 17 mins before substrate addition measured after 3 mins by thin-layer chromatographic analysis
T4 sequence (P05979 whole entry): T1 sequence (whole entry)

[7] = biological target: T5, Prostaglandin G/H synthase 2 (Mus musculus, UniProt Q05769); assay: Inhibition of mouse COX-2 using [14C] arachidonic acid as substrate preincubated for 17 mins before substrate addition measured after 3 mins by thin-layer chromatographic analysis
T5 sequence (Q05769 whole entry): T2 sequence (whole entry)

[8] = biological target: T1, Prostaglandin G/H synthase 1 (Ovis aries); assay: Inhibition of ovine COX-1 using [14C] arachidonic acid as substrate at 25 uM preincubated for 17 mins before substrate addition measured after 3 mins by thin-layer chromatographic analysis

Row | SMILES | inhibition [2] [%] | inhibition [3] [%] | other results
1 | CSc1ccc(/C=C2/C(C)=C(CC(=O)O)c3cc(F)ccc32)cc1 [SULINDAC SULFIDE] |  |  | growth inhibition (GI) (OVCAR-3 [1]): inactive; pEC50 (MDA-MB-231): 3.68
2 | CSc1ccc(/C=C2\C=C(CC(=O)O)c3cc(F)ccc32)cc1 | 65 | 10 | inhibition [4]: inactive; pEC50 (OVCAR-3 [5]): 3.65
3 | CSc1ccc(/C=C2\C=C(CC(=O)NS(=O)(=O)C(F)(F)F)c3cc(F)ccc32)cc1 | 65 | 15 | pEC50 (MDA-MB-231): 3.67
4 | O=C(O)CC1=C/C(=C\c2ccc(-c3ccccc3)cc2)c2ccc(F)cc21 | 75 | 1 | pIC50 [6]: 6.24; pEC50 (MDA-MB-231): 3.85; pIC50 [7]: < 5.40; inhibition [4]: inactive; pEC50 (OVCAR-3 [5]): 3.88
5 | CCOC(=O)CC1=C/C(=C\c2ccc(-c3ccccc3)cc2)c2ccc(F)cc21 | 64 | 28 | pIC50 [6]: 5.96
6 | CC1=C(CC(=O)O)c2cc(F)ccc2/C1=C/c1ccc([S+](C)[O-])cc1 (configuration not stated) [SULINDAC SULFOXIDE] |  |  | pEC50 (OVCAR-3 [5]): 3.68
7 | COc1ccc2c(c1)C(CC(=O)O)=C/C2=C\c1ccc(SC)cc1 |  |  | inhibition [8]: 19%
8 | CC(C)(C(=O)O)C1=C/C(=C\c2ccc(-c3ccccc3)cc2)c2ccc(F)cc21 | 58 |  | pIC50 [6]: 5.66
9 | CSc1ccc(/C=C2\C=C(CC(=O)NS(=O)(=O)c3ccccc3C)c3cc(F)ccc32)cc1 | 60 | 36 | 
10 | O=C(O)CC1=C/C(=C\c2ccc(Br)cc2)c2ccc(F)cc21 | 73 | 34 | 
11 | COc1ccc(-c2cccc(/C=C3\C=C(CC(=O)O)c4cc(F)ccc43)n2)cc1 | 35 | 56 | 
12 | CCOC(=O)C(C)(C)C1=C/C(=C\c2cc(-c3ccc(C)cc3)on2)c2ccc(F)cc21 | 37 | 0 | 
13 | O=C(O)CC1=C/C(=C\c2ccccc2)c2ccc(F)cc21 | 74 | 34 | 
14 | CSc1ccc(/C=C2\C=C(CC(=O)NS(=O)(=O)c3ccc(Cl)s3)c3cc(F)ccc32)cc1 | 59 | 34 | 
15 | CCOC(=O)C(C)(C)C1=C/C(=C\c2cccc(-c3ccccc3)c2)c2ccc(F)cc21 | 24 | 4 | 
